Columns and labels:
[1] = Dissociation constant was determined; type: physicochemical
[2] = target: Prostaglandin E2 receptor EP4 subtype (Homo sapiens, UniProt P35408); assay: In vitro binding at EP4 human prostaglandin receptor using [3H]PGE-2 as radioligand
In short: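 Receptors stably expressed in CHO cells, collected 4-5 days after seeding. Membranes made by lysis (Tris, EDTA, protease inhibitors) and 100000g pellet, then resuspended at 1 mg protein/mL in TME. Radioligands at 5 nM: [3H]PGE2 for EP2/EP3/EP4, [3H]Iloprost for IP, [3H]SQ-29548 for TP. Competition binding with filtration and counting.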

[3] = test system: Rattus norvegicus; assay: Bone Volume /Tissue Volume (%)measured using micro Computed Tomography(CT) after a dose of 30 ug/kg in Vertebral Bone; type: functional; settings: at 30 µg/kg
[4] = test system: Rattus norvegicus; assay: Mineralizing surface/bone surface(%) measured Histomorphometrically after a dose of 100 ug/kg in proximal tibial metaphysis; type: functional
In short: (§1)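 Ovariectomized six-month-old rats, 6-8 per group, were dosed subcutaneously once daily at 0.01–3.0 mg/kg for 60 days, starting 60 days after surgery. Vehicle was acetate-buffered saline, methylcellulose and polyoxyethylenesorbitan monooleate. Labels were xylenol orange 90 mg/kg pretreatment and calcein 10 mg/kg at 14 and 4 days before necropsy. Histomorphometry covered the proximal tibial metaphysis, 1–4 mm distal to the growth plate–metaphyseal junction. ANOVA/LSD versus vehicle.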

[5] = test system: Rattus norvegicus; assay: Bone Volume /Tissue Volume (%)measured Histomorphometrically after a dose of 30 ug/kg in proximal tibial metaphysis; type: functional; settings: at 30 µg/kg
[6] = test system: Rattus norvegicus; assay: Bone Volume /Tissue Volume (%)measured using micro Computed Tomography(CT) after a dose of 100 ug/kg in Vertebral Bone; type: functional; settings: at 100 µg/kg
[7] = test system: Rattus norvegicus; assay: Mineralizing surface/bone surface(%) measured Histomorphometrically after a dose of 30 ug/kg in proximal tibial metaphysis; type: functional; in short: as §1
[8] = test system: Rattus norvegicus; assay: Bone formation rate/tissue volume (%/year) bone measured histomorphometrically after a dose of 100 ug/kg in proximal tibial metaphysis; type: functional; settings: at 100 µg/kg
[9] = test system: Rattus norvegicus; assay: Bone formation rate/tissue volume (%/year) bone measured histomorphometrically after a dose of 30 ug/kg in proximal tibial metaphysis; type: functional; settings: at 30 µg/kg
[10] = test system: Rattus norvegicus; assay: Derived trabecular no […]measured using micro Computed Tomography(CT) after a dose of 3000 ug/kg in Vertebral Bone; type: functional, Trabecula
In short: (§2)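 Micro-CT of the fifth lumbar vertebra, measuring cancellous bone volume and architecture. Rats were 6 months old, OVX 60 days before treatment, then dosed daily for 60 days. Test-agent doses were 10–3000 µg/kg, given as a once-daily subcutaneous injection; 6 mg/kg/day was given to the positive-control group. Groups were compared with vehicle by ANOVA plus LSD test.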

[11] = test system: Rattus norvegicus; assay: Derived trabecular no (mm-1)measured using micro Computed Tomography(CT) after a dose of 1000 ug/kg in Vertebral Bone; type: functional, Trabecula; in short: as §2
[12] = test system: Rattus norvegicus; assay: Derived trabecular no […]measured using micro Computed Tomography(CT) after a dose of 10 ug/kg in Vertebral Bone; type: functional, Trabecula; in short: as §2
[13] = test system: Rattus norvegicus; assay: Directly measured thickness(um) using micro Computed Tomography(CT) after a dose of 100 ug/kg in Vertebral Bone; type: functional; in short: as §2
[14] = test system: Rattus norvegicus; assay: Endosteal mineralizing surface Histomorphometrically after a dose of 1000 ug/kg in tibial diaphysis; type: functional
In short: (§3)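 Six-month-old rats, bilaterally ovariectomized, 6-8 per group, on natural chow. After 60 days they received once-daily subcutaneous dosing for 60 days at 0.01–3.0 mg/kg. Vehicle was acetate-buffered saline with methylcellulose and polyoxyethylenesorbitan monooleate. Labels were xylenol orange 90 mg/kg before treatment and calcein 10 mg/kg 14 and 4 days before sacrifice. Tibial histomorphometry was read under fluorescent light, with ANOVA/LSD versus vehicle.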

[15] = test system: Rattus norvegicus; assay: Periosteal mineral apposition rate ([…]) measured Histomorphometrically after a dose of 1000 ug/kg in tibial diaphysis; type: functional; in short: as §3
[16] = test system: Rattus norvegicus; assay: Mineral apposition rate ([…])bone measured Histomorphometrically after a dose of 10 ug/kg in proximal tibial metaphysis; type: functional; in short: as §1
[17] = test system: Rattus norvegicus; assay: Mineral apposition rate ([…])bone measured Histomorphometrically after a dose of 300 ug/kg in proximal tibial metaphysis; type: functional; in short: as §1
[18] = test system: Rattus norvegicus; assay: Trabecular thickness […] measured Histomorphometrically after a dose of 300 ug/kg in proximal tibial metaphysis; type: functional, Trabecula
In short: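 Six-month-old rats were ovariectomized, and 60 days later daily subcutaneous dosing began for 60 days, with vehicle of acetate-buffered saline, methylcellulose and polysorbate. Xylenol orange (90 mg/kg) labelled bone pre-treatment and calcein (10 mg/kg) 14 and 4 days pre-sacrifice. Histomorphometry covered the proximal tibial metaphysis 1-4 mm distal to the growth plate-metaphyseal junction. Groups were 6-8 rats, compared by ANOVA/LSD vs vehicle.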

[19] = test system: Rattus norvegicus; assay: connectivity density (mm-3) using micro Computed Tomography(CT) after a does of 10 ug/kg in Vertebral Bone; type: functional
In short: (§4)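 Rats were ovariectomized at 6 months of age and, after 60 days, dosed subcutaneously once daily for 60 days, with vehicle of acetate-buffered saline, methylcellulose and polysorbate. At necropsy the fifth lumbar vertebra was scanned by micro-CT to obtain cancellous architecture. Groups were 6-8 rats; results were compared to vehicle by ANOVA with least significant difference test.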

[20] = test system: Rattus norvegicus; assay: connectivity density (mm-3) using micro Computed Tomography(CT) after a does of 3000 ug/kg in Vertebral Bone; type: functional; in short: as §4
[21] = test system: Rattus norvegicus; assay: Tissue area (mm) measured Histomorphometrically after a dose of 300 ug/kg in tibial diaphysis; type: functional
In short: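 Rats on natural chow (1.46% Ca) were bilaterally ovariectomized at 6 months and left untreated for 60 days. They then received once-daily subcutaneous doses for 60 days, with vehicle of acetate-buffered saline, methylcellulose and polysorbate. Xylenol orange (90 mg/kg) was given before treatment and calcein (10 mg/kg) 14 and 4 days before sacrifice. Tibiae were analysed by fluorescent histomorphometry, 6-8 rats/group, ANOVA/LSD vs vehicle.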

Prostaglandin E2 receptor EP4 subtype, sequence (P35408 whole entry): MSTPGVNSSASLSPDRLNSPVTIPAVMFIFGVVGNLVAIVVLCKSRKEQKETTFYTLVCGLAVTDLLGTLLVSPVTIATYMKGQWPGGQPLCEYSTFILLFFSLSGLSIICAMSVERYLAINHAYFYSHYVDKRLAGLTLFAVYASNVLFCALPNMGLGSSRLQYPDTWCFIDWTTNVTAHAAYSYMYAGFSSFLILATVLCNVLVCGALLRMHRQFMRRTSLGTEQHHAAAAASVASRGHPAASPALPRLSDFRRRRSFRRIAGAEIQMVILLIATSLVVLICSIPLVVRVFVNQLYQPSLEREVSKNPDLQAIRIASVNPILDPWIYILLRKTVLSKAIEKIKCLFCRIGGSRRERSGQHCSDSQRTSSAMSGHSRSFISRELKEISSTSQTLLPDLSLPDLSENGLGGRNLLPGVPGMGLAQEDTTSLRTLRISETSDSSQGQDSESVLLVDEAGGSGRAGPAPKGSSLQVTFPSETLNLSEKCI

**Q.** For `CP(=O)(O)CCC/C=C\C[C@@H]1[C@@H](/C=C/[C@@H](O)COc2ccccc2)[C@H](O)C[C@@H]1O`, which pKa [1] is on record?
**A.** Its pKa is 3.1.

**Q.** And the IC50 [2]?
**A.** The IC50 was > 10 µM.

**Q.** And the Activity [3]?
**A.** The Activity was 34.58%.

**Q.** And the Activity [4]?
**A.** Its Activity is 27.11%.

**Q.** And the Activity [5]?
**A.** Its Activity is 3.63%.

**Q.** And the Activity [6]?
**A.** Its Activity is 38.04%.

**Q.** What about the Activity [7] of the same compound?
**A.** Its Activity is 30.59%.

**Q.** What about the Activity [8] of the same compound?
**A.** Its Activity is 18.23%.

**Q.** What about the Activity [9] of the same compound?
**A.** The Activity was 17.55%.

**Q.** What about the Derived trabecular number [10] of the same compound?
**A.** Its Derived trabecular number is 4.71 mm-1.

**Q.** What about the Derived trabecular number [11] of the same compound?
**A.** The Derived trabecular number was 4.59 mm-1.

**Q.** And the Derived trabecular number [12]?
**A.** The Derived trabecular number was 4.26 mm-1.

**Q.** What about the Directly measured thickness [13] of the same compound?
**A.** Its Directly measured thickness is 127 µm.

**Q.** What about the Endosteal mineralizing surface [14] of the same compound?
**A.** The Endosteal mineralizing surface was 35.29%.

**Q.** What about the Periosteal mineral apposition rate [15] of the same compound?
**A.** The Periosteal mineral apposition rate was 0 µm/day.

**Q.** And the Mineral apposition rate [16]?
**A.** The Mineral apposition rate was 0.99 µm/day.

**Q.** And the Mineral apposition rate [17]?
**A.** The Mineral apposition rate was 0.98 µm/day.

**Q.** And the Trabecular thickness [18]?
**A.** Its Trabecular thickness is 44 µm.

**Q.** What about the Connectivity density [19] of the same compound?
**A.** Its Connectivity density is 60.28 mm**-3.

**Q.** What about the Connectivity density [20] of the same compound?
**A.** Its Connectivity density is 55.9 mm**-3.

**Q.** And the Tissue area [21]?
**A.** The Tissue area was 5.01 mm.
